From ChEMBL document CHEMBL4513216, “Probing the Open Global Health Chemical Diversity Library for Multistage-Active Starting Points for Next-Generation Antimalarials” (ACS Infect Dis, 2020)

Experiment: Toxicity liver stage against HepG2, at 10uM
Type: cell-based
Set-up: test concentration 10 uM, cell line HepG2-A16-CD81EGFP
Settings: human, HepG2-A16-CD81EGFP cells; read-out: INHIBITION
Outline: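 Uninfected HepG2-A16-CD81EGFP cells, 3 × 10^3 per well, 1536-well, plated on prespotted compound at 10 μM final, parasite-free screening media added to match infected plates; puromycin 10 μM positive, DMSO 0.5% negative; run in parallel with 48 h PbLuc assay at 37 °C, 5% CO2; viability by CellTiter-Glo luminescence, normalized to controls.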

| Compound | cytotoxicity at 10 µM [%] |
| --- | --- |
| c1cc(-c2nnc([C@H]3CCN(C4CCOCC4)C3)o2)ccn1 | -61.3 |
| COc1ccc(CNc2c(N3CCN(C(C)=O)CC3)c(=O)c2=O)cc1 | -2.36 |
| Cc1cnc2c(c1NCc1cccs1)c(=O)n(C)c(=O)n2C | 0.319 |
| COC[C@@H]1CN(C)C(=O)[C@@H]2CCN(Cc3ccco3)CC[C@H]12 | -6.13 |
| COCCN1CCc2ncc(CNc3cc(N(C)C)ncn3)n2CC1 | -1.95 |
| c1cnn(Cc2nnc3n2CCCN(c2nccs2)C3)c1 | 9.37 |
| CC(C)CN1C(=O)CO[C@@H]2CN(C(=O)CC(F)(F)F)C[C@H]21 | -1.74 |
| Cc1cccc(C(=O)N2CCO[C@H]3[C@H](OCCN(C)C)CC[C@@H]32)n1 | 3.31 |
| CC(C)CN1C(=O)CC(N2CCN(c3ccc(F)cc3)CC2)C1=O (centres undefined) | 6.56 |
| O=C(CC1Cn2ncnc2NC1=O)Nc1cccc(C(F)(F)F)c1 (centres undefined) | 6.17 |
| CCOc1ccc(N2CCCN=C2NC(=O)c2cccc(C)c2)cc1 | 1.61 |
| Cc1cccc(Cc2cc(C)nc(C3CCCNC3)c2)c1 (centres undefined) | 1.58 |
| CNc1cncc(C2CCCN2C(=O)c2ccc3c(c2)CCC3)n1 (centres undefined) | -15.1 |
| COc1ccc(C2Nc3ccccc3C3=NCCCN32)cc1OC (centres undefined) | 6.05 |
| NCc1cnn(-c2ccccc2C(=O)NCCCn2ccnc2)c1 | -3.01 |
| CC1(C(=O)NCCc2ccc(F)cc2)CCOCC1 | 5.42 |
| O=C(c1ccc(Cl)cc1)N1CCn2c(nn(-c3cccc(Cl)c3)c2=O)C1 | 5.84 |
| Cc1cnc(N2CCC(OCCN3CCCCC3)C2)nc1C (centres undefined) | -43.9 |
| CCNC(=O)c1ccc(NC(=O)N(C)Cc2cccn2C)c(C)c1 | -0.132 |
| CCc1ccc(CNc2cc(-c3ccoc3C)nn2CCO)o1 | 0.485 |
| Cc1cc(S(C)(=O)=O)c(C)c(S(=O)(=O)NCC2CCC2)c1 | 16.3 |
| COc1ccc(C)cc1C(C)NS(=O)(=O)c1ccc2c(c1)CCC(=O)N2 (centres undefined) | -33 |
| Cc1cc(CNC(=O)N2CCN(c3ccc(Cl)cn3)CC2)c(C)o1 | 13.9 |
| Cc1nc(CNC(=O)N2CCN(c3ccc(Cl)cn3)CC2)sc1C | 3.92 |
| CN(Cc1ccc2c(c1)OCCO2)c1ncc(S(N)(=O)=O)s1 | 0.482 |
| CCOC(=O)C1CCN(C(=O)CN2CCCC2c2ccsc2)CC1 (centres undefined) | -5.42 |
| CCn1nc(C)cc1C(=O)NCc1cc(N(C)C)nc2ccccc12 | 10.6 |

| Compound | cytotoxicity at 10 µM [%] |
| --- | --- |
| Cc1cc(S(=O)(=O)N2CCCc3cc(Br)ccc32)sc1C(=O)O | 2.91 |
| COCCSCC(=O)NC1(c2cccc(Br)c2)CC1 | 13.3 |
| CCOc1cc(CN(C)CCC(=O)OC)ccc1OC(F)F | -0.769 |
| CCN(CC)C(CNS(=O)(=O)c1ccc(C(N)=O)cc1)c1ccco1 (centres undefined) | -8.64 |
| O=C(C[S+]([O-])Cc1cccc(F)c1)NC1CCCC1 (centres undefined) | 1.79 |
| CC(C(=O)Nc1ncccn1)N1CCC(n2ccnc2)CC1 (centres undefined) | -8.15 |
| Cc1[nH]ccc1C(=O)N(C)C1CC(=O)N(Cc2ccccc2)C1=O (centres undefined) | 8.76 |
| CSCC(CCO)NC(=O)c1cccc(C)c1Cl (centres undefined) | 16.8 |
| COc1ccc(NC(C)c2nnnn2-c2ccccc2)cc1F (centres undefined) | 12.1 |
| Cc1cc2n(n1)CC(CNCCc1cnn(C)c1)CN2 (centres undefined) | 5.27 |
| Cc1cc(C)cc(C(C)NC(=O)c2ccc(CS(C)(=O)=O)o2)c1 (centres undefined) | 2.49 |
| CN(C)C(=O)CCS(=O)(=O)Cc1cc(Cl)c2c(c1)OCCO2 | 9.15 |
| CC(=O)N1CCN(CCNc2ncc(Br)cc2C)CC1 | 2.86 |
| CCS(=O)(=O)N1CCC2(CC1)CN(c1ccsc1)C(=O)CO2 | -73.7 |
| CNC(=O)[C@@]12CCO[C@@H]1CCN(S(=O)(=O)c1cc(C)cc(C)c1)C2 | -73.5 |
| Cc1nc(COC[C@H]2CCC[C@]23CN(CC2CC2)CCO3)cs1 | -76.9 |
| CNC(=O)C1=NOC2(CCN(Cc3nccs3)C2)C1 (centres undefined) | -73.4 |
| Cc1noc([C@H]2C[C@@H]3CCN(C(=O)N(C)C)C[C@H]3O2)n1 | 2.8 |
| COCCC(=O)N1CC2(CCN(Cc3ccoc3)C2)C1 | 8.47 |
| CNCC(=O)Nc1ccc(-c2cnc(NCCS(C)(=O)=O)nc2)cc1 | -3.08 |
| c1cc(CN2CCCN(c3ccc4cc[nH]c4n3)CC2)ccn1 | -9.98 |
| CC(C)Cc1ncc2c(n1)CN(C(=O)Cn1c(=O)oc3ccccc31)C2 | -36.2 |
| Cc1cc(C(F)(F)F)nc(CNC(=O)C2CCCCCN2C)n1 (centres undefined) | -46 |
| COc1nc2c(cc1C(=O)N1CCCOC(CN3CCCC3)C1)CCC2 (centres undefined) | -48.8 |
| O=C(NCC1CCN(Cc2cc3ccccc3[nH]2)C1)C1CCCCC1 (centres undefined) | 9.81 |
| CCCN1CCC(Cc2nc(CN3CCN(C)CC3)no2)CC1 | 1.25 |
| COc1cc(S(=O)(=O)N2C[C@@H](C)[C@@](C)(O)C2)c(C)cc1C | -2.06 |

| Compound | cytotoxicity at 10 µM [%] |
| --- | --- |
| CC(C)(O)CCc1cccc(C(=O)NCc2cnn3cccnc23)c1 | -44.8 |
| O=C(NCc1nc(NC2CCCC2)c2cc(Cl)ccc2n1)c1cscn1 | 7.12 |
| Cc1ccsc1-c1nc(CN(C)Cc2cc[nH]n2)c(C)o1 | 10.3 |
| Cc1cc(F)ccc1N1CCC(N2C[C@@H](C)[C@@](C)(O)C2)CC1 | 8.79 |
| CCN(CCO)C[C@@H]1CN(c2nc(C)cc(C)n2)C[C@@H]1CO | -5.34 |
| CC(C)[C@@H]1CN(CCCOc2ccc(F)cc2)C[C@H]1NS(C)(=O)=O | -46.4 |
| O=C(CCCn1cncn1)N1CCC2(CC1)[C@H](O)C[C@@H]2OCCO | 5.3 |
| CC(=O)N1CCCC(Cc2cncc(Br)c2)CC1 (centres undefined) | 4.99 |
| CC(Cn1cccn1)NC(=O)NCc1ccc(OC2CCCC2)nc1 (centres undefined) | -12.9 |
| Cc1nc(COc2cccc(C#N)c2)no1 | -0.513 |
| O=C(CN1CC(n2cccn2)C1)NCCCc1ccccc1 | -9.51 |
| COC(=O)c1ccc(N2CCN(C(=O)c3cc(C)on3)C(C)C2)cc1 (centres undefined) | -7.85 |
| CC(C)c1nc(C2CCCN2CC(=O)Nc2ccc(Cl)cn2)no1 (centres undefined) | -3.13 |
| Cc1cnn(CC(C)NCc2ccc(OCc3ccncc3)cc2)c1 (centres undefined) | 3.15 |
| Cc1ccc(CN(CCCn2ccnc2)Cc2ccccc2O)s1 | -14.6 |
| O=C(CO[C@@H]1CC[C@H]2[C@H]1OCCN2Cc1ccccn1)N1CCCC1 | -3.98 |
| Cn1nc(C2CCCN(Cc3ccc(F)c(F)c3)C2)c2nccnc21 (centres undefined) | -2.9 |
| COCCN1CC[C@H]2CN(c3cc(OC)ncn3)C[C@@H]2C1=O | 10.3 |
| O=C(O)CN1CCC(F)(F)C2(CCN(c3ccccc3)C2)C1 (centres undefined) | 10.7 |
| c1cncc(C2CC3(CCN(c4cnccn4)CC3)c3ccccc32)c1 (centres undefined) | 11.2 |
| O=C(N1CCCC1)N1CCC[C@]2(C[C@@H](OCc3ccncc3)CO2)C1 | 7.19 |
| Cn1cc(CN2CC[C@@H](NS(C)(=O)=O)[C@@H]2Cc2cccnc2)cn1 | -74.4 |
| Cn1cc(N2CC3(CCN(Cc4ccsc4)CC3)OCC2=O)cn1 | -82.8 |
| O=C(NCc1ccccn1)[C@@H]1CCO[C@@H]2CCN(Cc3ccoc3)C[C@H]21 | 5.33 |
| COCC1CN(S(=O)(=O)Cc2ccccc2)Cc2c1cnn2C (centres undefined) | -3.61 |
